The text below walks through data of ChEMBL document CHEMBL3390837, “Bridged tetrahydroisoquinolines as selective NADPH oxidase 2 (Nox2) inhibitors” (Medchemcomm, 2013).

One assay deals with T1, NADPH oxidase 2 (Homo sapiens, UniProt P04839).
T1 sequence (P04839 whole entry): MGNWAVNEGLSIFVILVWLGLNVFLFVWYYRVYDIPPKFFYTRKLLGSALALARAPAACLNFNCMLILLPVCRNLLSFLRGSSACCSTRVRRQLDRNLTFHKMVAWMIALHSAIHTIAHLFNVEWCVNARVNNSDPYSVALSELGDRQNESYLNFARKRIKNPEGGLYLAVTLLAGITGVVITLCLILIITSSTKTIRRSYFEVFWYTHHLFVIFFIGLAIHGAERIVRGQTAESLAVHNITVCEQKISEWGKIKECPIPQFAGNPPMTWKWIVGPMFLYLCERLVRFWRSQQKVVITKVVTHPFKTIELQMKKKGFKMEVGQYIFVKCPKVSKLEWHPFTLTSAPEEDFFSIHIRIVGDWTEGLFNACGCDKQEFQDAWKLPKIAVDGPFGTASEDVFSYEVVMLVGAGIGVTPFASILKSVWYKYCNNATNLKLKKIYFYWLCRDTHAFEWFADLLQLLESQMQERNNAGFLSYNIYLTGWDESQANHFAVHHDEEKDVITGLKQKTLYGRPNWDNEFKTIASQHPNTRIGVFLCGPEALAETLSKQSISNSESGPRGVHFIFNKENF
The assay is described as follows: Inhibition of full length human NOX2 transfected in COS 22 cells assessed as inhibition of Phorbol 12-myristate 13-acetate-stimulated ROS generation by chemiluminescence assay. Format: cell-based. The following applies: read-out: IC50. The essentials: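 COS-Nox2 (COS-7 stably expressing human p22phox, Nox2, p47phox, p67phox) plated in OPTIMEM at 2.5 x 10³ cells/well; 10 min at 37 °C in PBS with L-012, then stimulated with 5 µM PMA; luminescence followed over time; superoxide specificity checked with SOD 150 U/mL. IC50 by three-parameter non-linear fit, Hill slope 1, top/bottom fixed 100/0.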

Another assay deals with T2, NADPH oxidase 1 (Homo sapiens, UniProt Q9Y5S8).
T2 sequence (Q9Y5S8 whole entry): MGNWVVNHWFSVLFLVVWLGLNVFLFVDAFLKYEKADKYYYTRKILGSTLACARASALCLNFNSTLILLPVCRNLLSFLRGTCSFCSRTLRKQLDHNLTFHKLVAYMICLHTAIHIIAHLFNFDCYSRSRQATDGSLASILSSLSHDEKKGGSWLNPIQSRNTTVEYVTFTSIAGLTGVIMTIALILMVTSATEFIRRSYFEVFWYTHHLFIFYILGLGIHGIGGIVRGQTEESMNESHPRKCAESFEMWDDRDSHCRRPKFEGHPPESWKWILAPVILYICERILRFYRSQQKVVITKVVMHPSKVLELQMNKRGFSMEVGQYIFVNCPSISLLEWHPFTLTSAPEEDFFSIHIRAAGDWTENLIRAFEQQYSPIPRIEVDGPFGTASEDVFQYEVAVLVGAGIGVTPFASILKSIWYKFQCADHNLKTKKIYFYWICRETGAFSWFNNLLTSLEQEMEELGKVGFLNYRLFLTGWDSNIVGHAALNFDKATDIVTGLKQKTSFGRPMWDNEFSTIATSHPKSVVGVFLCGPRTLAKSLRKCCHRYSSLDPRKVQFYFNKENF
Nature of the assay: Inhibition of full length human NOX1 transfected in COS 22 cells assessed as inhibition of constitutive ROS generation by chemiluminescence assay. The following applies: read-out: IC50.

For the compound `C=C(C)C[C@@H]1N[C@H]2CC(C)(C)[C@@H]1c1c(Br)cccc12` (racemic), the values for the IC50 at NADPH oxidase 2 and on NADPH oxidase 1 were 46 µM and 31 µM, respectively.
